This note sets out measurements from ChEMBL document CHEMBL1135607, “1-Benzyl-3-(5'-hydroxymethyl-2'-furyl)indazole (YC-1) derivatives as novel inhibitors against sodium nitroprusside-induced apoptosis” (2002).

The species named for the experiment is Rattus norvegicus. Kind of experiment: Effect on the survival of rat aortic smooth muscle cells. The format is functional. Set-up: concentration or dose not given beside the values. The method, boiled down: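 Rat aortic smooth muscle cells in culture, pretreated 30 min with test compound at 30 μM, then vehicle or sodium nitroprusside (1 mM) added for another 24 h. Viability read by MTT assay and TUNEL.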
With `COC(=O)c1ccc(-c2nn(Cc3ccccc3)c3ccccc23)o1`, the Cell survival worked out at 78%.

For `Cc1ccc(-c2nn(Cc3ccccc3)c3ccccc23)o1`, the Cell survival is 31.1%.

For the compound `COc1ccc2c(-c3ccc(CO)o3)nn(Cc3ccccc3)c2c1`, the Cell survival came to 84.5%.

On to SODIUM NITROPRUSSIDE, for which the Cell survival amounted to 41.3%.

`OCc1ccc(-c2nn(Cc3ccccc3)c3ccccc23)o1` displayed a Cell survival of 94.7%.

On to `OCc1ccc(-c2nn(Cc3ccccc3)c3cc(F)ccc23)o1`, for which the Cell survival is 83.3%.

On to `CNCc1ccc(-c2nn(Cc3ccccc3)c3ccccc23)o1`, for which the Cell survival was 57.2%.

`CCN(CC)Cc1ccc(-c2nn(Cc3ccccc3)c3ccccc23)o1` gave a Cell survival of 39.7%.

With `OCc1ccc(-c2nn(Cc3ccccc3)c3cc4c(cc23)OCO4)o1`, the Cell survival amounted to 75.8%.

In turn, `COCc1ccc(-c2nn(Cc3ccccc3)c3ccccc23)o1` came in with a Cell survival of 93.2%.

`OCc1ccc(-c2nn(-c3ccccc3)c3ccccc23)o1` displayed a Cell survival of 93.9%.
